{
  "source": "ChEMBL document CHEMBL1158088",
  "about": "“Bioactive triterpene glycosides from the sea cucumber Holothuria fuscocinerea” (J Nat Prod, 2006)",
  "key": {"HL-60": {"tested_on": "HL-60", "assay": "Cytotoxicity against human HL-60 cells after 72 hrs by MTT assay", "type": "functional, cell-based", "settings": "HL-60, 72 h", "method_in_brief": "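HL-60 human leukemia cells exposed to glycosides for 72 h; viability read by MTT colorimetric assay in 96-well microplates. Dose–response curves plotted; IC50 = concentration giving 50% reduction of absorption versus control cells. Three independent experiments, each concentration in triplicate wells; mean ± SD. 10-Hydroxycamptothecine as positive control.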"}, "Bel-7402": {"tested_on": "Bel-7402", "assay": "Cytotoxicity against human Bel-7402 cells after 72 hrs by sulforhodamine B assay", "type": "functional, cell-based", "settings": "Bel-7402, 72 h", "method_in_brief": "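BEL-7402 human hepatoma cells treated 72 h; cell protein measured by sulforhodamine B assay. IC50 taken from dose–response curves as concentration causing 50% drop in absorption relative to control cells. Means ± SD of three independent experiments, triplicate wells per concentration. 10-Hydroxycamptothecine served as positive control.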"}},
  "data": [
    {"smiles": "CC[C@@]1(O)C(=O)OCc2c1cc1n(c2=O)Cc2cc3cc(O)ccc3nc2-1", "note": "[HYDROXYCAMPTOTHECIN]", "values": [
      {"measurement": "IC50", "setting": "HL-60", "result": 410, "unit": "nM"},
      {"measurement": "IC50", "setting": "Bel-7402", "result": 280, "unit": "nM"}
    ]},
    {"smiles": "CO[C@@H]1[C@@H](O)[C@H](O[C@@H]2[C@@H](O)[C@H](O[C@H]3[C@H](O)[C@@H](O)[C@H](O[C@H]4[C@H](O[C@H]5CC[C@]6(C)C7=C[C@H](O)[C@@]89C(=O)O[C@@](C)(C(=O)CCC(C)C)[C@H]8CC[C@@]9(C)[C@@H]7CC[C@H]6C5(C)C)OC[C@@H](OS(=O)(=O)O)[C@@H]4O)O[C@@H]3C)O[C@H](CO)[C@H]2O)O[C@H](CO)[C@H]1O", "note": "[FUSCOCINEROSIDE B]", "values": [
      {"measurement": "IC50", "setting": "HL-60", "result": 3750, "unit": "nM"},
      {"measurement": "IC50", "setting": "Bel-7402", "result": 2640, "unit": "nM"}
    ]},
    {"smiles": "CO[C@@H]1[C@@H](O)[C@H](O[C@@H]2[C@@H](O)[C@H](O[C@H]3[C@H](O)[C@@H](O)[C@H](O[C@H]4[C@H](O[C@H]5CC[C@]6(C)C7=C[C@H](O)[C@@]89C(=O)O[C@@](C)(C(=O)CCC(C)(C)OC(C)=O)[C@H]8CC[C@@]9(C)[C@@H]7CC[C@H]6C5(C)C)OC[C@@H](OS(=O)(=O)O)[C@@H]4O)O[C@@H]3C)O[C@H](CO)[C@H]2O)O[C@H](CO)[C@H]1O", "note": "[FUSCOCINEROSIDE A]", "values": [
      {"measurement": "IC50", "setting": "HL-60", "result": 6210, "unit": "nM"},
      {"measurement": "IC50", "setting": "Bel-7402", "result": 5580, "unit": "nM"}
    ]},
    {"smiles": "CO[C@@H]1[C@@H](O)[C@H](O[C@@H]2[C@@H](O)[C@H](O[C@H]3[C@H](O)[C@@H](O)[C@H](O[C@H]4[C@H](O[C@H]5CC[C@]6(C)C7=C[C@H](O)[C@@]89C(=O)O[C@@](C)(CCCC(C)C)[C@H]8CC[C@@]9(C)[C@@H]7CC[C@H]6C5(C)C)OC[C@@H](OS(=O)(=O)O)[C@@H]4O)O[C@@H]3C)O[C@H](CO)[C@H]2O)O[C@H](CO)[C@H]1O", "note": "[PERVICOSIDE C]", "values": [
      {"measurement": "IC50", "setting": "HL-60", "result": 4480, "unit": "nM"},
      {"measurement": "IC50", "setting": "Bel-7402", "result": 660, "unit": "nM"}
    ]},
    {"smiles": "CO[C@@H]1[C@@H](O)[C@H](O[C@@H]2[C@@H](O)[C@H](O[C@H]3[C@H](O)[C@@H](O)[C@H](O[C@H]4[C@H](O[C@H]5CC[C@]6(C)C7=C[C@H](O)[C@@]89C(=O)O[C@@](C)(C%10CCC(C)(C)O%10)[C@H]8CC[C@@]9(C)[C@@H]7CC[C@H]6C5(C)C)OC[C@@H](OS(=O)(=O)O)[C@@H]4O)O[C@@H]3C)O[C@H](CO)[C@H]2O)O[C@H](CO)[C@H]1O", "note": "(some centres not stated) [FUSCOCINEROSIDE C]", "values": [
      {"measurement": "IC50", "setting": "HL-60", "result": 880, "unit": "nM"},
      {"measurement": "IC50", "setting": "Bel-7402", "result": 580, "unit": "nM"}
    ]},
    {"smiles": "CO[C@@H]1[C@@H](O)[C@H](O[C@@H]2[C@@H](O)[C@H](O[C@H]3[C@H](O)[C@@H](O)[C@H](O[C@H]4[C@H](O[C@H]5CC[C@]6(C)C7=C[C@H](O)[C@@]89C(=O)O[C@@](C)(C%10CCC(C)(C)O%10)[C@@]8(O)CC[C@@]9(C)[C@@H]7CC[C@H]6C5(C)C)OC[C@@H](OS(=O)(=O)O)[C@@H]4O)O[C@@H]3C)O[C@H](CO)[C@H]2O)O[C@H](CO)[C@H]1O", "note": "(some centres not stated) [HOLOTHURIN A]", "values": [
      {"measurement": "IC50", "setting": "HL-60", "result": 4420, "unit": "nM"},
      {"measurement": "IC50", "setting": "Bel-7402", "result": 760, "unit": "nM"}
    ]}
  ]
}
